This passage reports activation results from PubChem BioAssay AID743238 (Broad Institute, 2013).

Where “and” joins values, the source holds several entries; their conditions need not be identical. Equal values may be shown once. The campaign covered roughly 360,000 compounds. About 200 (0.056%) were called active.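 How the source made its calls: active means mean normalized replicate activation at least 10% and every replicate at or above 10%; inconclusive means only one of the two criteria met; inactive means mean below 10% and not all replicates reach 10%.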 The entries come from a sample that favours actives as a whole.

A short description of the test: Xi reactivation inducers in mouse fibroblasts – imaging, XiGFP fibroblasts, GFP high-content imaging, set 2, primary screen (AID 743238).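 Further: 0% = median of on-plate neutral control wells and 100% = ellipticine 6 µM median.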 The following applies: % GFP-positive cells imaging, 3 d, at 7.58 µM, stronger effect = higher value, cells co-treated with 5-aza-dC sensitizer, scaled so ellipticine positive control = 100%. Summed up:
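Material: XiGFP fibroblasts, SV40-immortalized; Buffer or medium: DMEM containing 5-aza-dC; Compound dosing: single point; Times: 3 days compound exposure.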
Take `Cc1noc(C)c1NC(=O)Nc1ccc2c(c1)C(=O)N([C@H](C)CO)C[C@H](C)[C@H](CN(C)S(=O)(=O)c1cccs1)O2`: the activation is 0.0715% (inactive).
As for `COc1ccc(NC(=O)N(C)C[C@@H]2OCCCC[C@H](C)Oc3ccc(NS(=O)(=O)c4c(C)noc4C)cc3C(=O)N([C@@H](C)CO)C[C@@H]2C)cc1`, the figure is 0.115% (inactive).
Under `COc1ccc(N2C(=O)C3CCCN3C2c2cc(OC)c(OC)cc2OC)cc1` (stereo not drawn) stands 0% (inactive); under `COc1ccc2c3c([nH]c2c1)[C@@H](CO)N(C(C)=O)CC31CCN(Cc2ccccc2Cl)CC1`, 0.131% (inactive); under `CCNC(=O)C[C@@H]1C=C[C@@H](NC(=O)C2CCOCC2)[C@@H](CO)O1`, 0.276% (inactive).
As for `N#CC1(Nc2ccc(-c3ccc(Cl)cc3)cc2)CCCC1`, the figure is -0.0155% (inactive); as for `C[C@@H](NC(=O)C[C@H]1CC[C@H]2[C@H](COc3ccc(NS(=O)(=O)c4ccc(Cl)cc4)cc3C(=O)N2C)O1)c1ccccc1`, -0.013% (inactive).
Regarding `O=C1C(Cl)=C(Oc2ccccc2)C(=O)c2ccccc21`, the activation is 19.2% (active).
Under `C[C@@H]1CCCCO[C@H](CN(C)C(=O)Nc2cccc3ccccc23)[C@@H](C)CN([C@@H](C)CO)C(=O)c2cc(NC(=O)Nc3ccc(F)cc3)ccc2O1` stands -0.01% (inactive).
As for `C[C@@H](NC(=O)C[C@H]1C[C@@H]2c3cc(NC(=O)Nc4ccccc4F)ccc3O[C@@H]2[C@H](CO)O1)c1ccccc1`, the figure is 0.315% (inactive); as for `CCC(=O)Nc1ccc2c(c1)C(=O)N(C)C[C@H](OC)[C@H](C)CN(C(=O)c1ccccc1F)[C@@H](C)CO2`, 0.375% (inactive).
As for `COc1ccc2c3c([nH]c2c1)[C@@H](CO)N(C(=O)c1ccccc1)CC31CCN(C(=O)Nc2cccc(F)c2)CC1`, the activation was 0.295% (inactive).
For `C[C@H]1CN([C@@H](C)CO)C(=O)c2ccccc2-c2ccccc2CO[C@H]1CN(C)Cc1ccc(-c2ccccc2)cc1`, the activation was 0.132% (inactive).
Under `C[C@H](CO)N1C[C@H](C)[C@@H](CN(C)S(=O)(=O)c2cccs2)Oc2ccc(NC(=O)Nc3ccc(C(F)(F)F)cc3)cc2CC1=O` stands -0.017% (inactive); under `C[C@H](O)C#Cc1ccc2c(c1)O[C@@H](CN(C)Cc1cccnc1)[C@H](C)CN([C@H](C)CO)S2(=O)=O`, 0.253% (inactive).
As for `C[C@@H]1CN([C@H](C)CO)C(=O)c2cc(NC(=O)CCCCCC(=O)Nc3ccccc3N)ccc2O[C@@H]1CN(C)S(=O)(=O)c1ccc(Cl)cc1`, the figure is -0.749% (inactive).
For the compound `CC(C)NC(=O)N1[C@H](C#N)[C@@H](c2ccc(-c3ccc(F)cc3)cc2)[C@H]1CO`, the activation was 0.054% (inactive).
In the case of `COCCN(C[C@H]1[C@@H](c2ccccc2)[C@H](CO)N1C(=O)C1CCC1)C(C)=O`, the activation is 0.023% (inactive).
`CNC[C@@H]1Oc2ccc(NC(=O)C3CCCCC3)cc2C(=O)N([C@@H](C)CO)C[C@H]1C`: the activation was -1.11% (inactive).
Under `CN1C(=O)c2cc(NC(=O)c3cccc(F)c3)ccc2OC[C@@H]2O[C@@H](CC(=O)NCC3CCCCC3)CC[C@H]21` stands -0.045% (inactive) and -0.023% (inactive); under `CCc1nc2ccc(C(=O)N3CCN(c4cccc(Cl)c4)CC3)cc2nc1CC`, 0.143% (inactive); under `C[C@@H]1CN([C@H](C)CO)C(=O)c2cccc(NS(C)(=O)=O)c2O[C@@H]1CN(C)S(=O)(=O)c1cccs1`, -1.35% (inactive).
`CO[C@@H]1CN(C)C(=O)c2cc(NC(=O)NC3CCCC3)ccc2OC[C@H](C)NC[C@H]1C`: the activation is 0.41% (inactive).
As for `O=C(NC1Cc2ccccc2C1)[C@H]1[C@H](CO)[C@H]2Cn3c(ccc(C4=CCCCC4)c3=O)[C@H]2N1CC1CC1`, the figure is 0.397% (inactive); as for `O=C(C[C@@H]1CC[C@@H]2[C@H](COC[C@H](O)CN2C(=O)C2CC2)O1)NCc1ccncc1`, 0.085% (inactive).
Under `CCC(=O)N1CC2(CCN(Cc3ccc(Cl)cc3)CC2)c2c(n(C)c3cc(OC)ccc23)[C@@H]1CO` stands 0.134% (inactive); under `N#C[C@@H]1[C@H](c2ccccc2-c2ccccc2F)[C@@H](CO)N1C(=O)C1CCOCC1`, 0.163% (inactive); under `C[C@@H]1CCCCO[C@H](CN(C)C(=O)CCCN(C)C)[C@H](C)CN([C@@H](C)CO)C(=O)c2cc(NS(=O)(=O)c3ccc(Cl)cc3)ccc2O1`, 0.114% (inactive).
As for `COC(=O)C[C@H]1CC[C@@H](NC(=O)c2ccccc2)[C@@H](CO)O1`, the figure is -0.033% (inactive); as for `C[C@@H](O)C#Cc1ccc([C@@H]2[C@@H](CO)N3CCCCN(C(=O)c4ccc(F)cc4)C[C@@H]23)cc1`, 0.907% (inactive); as for `C[C@@H]1CCCCO[C@@H](CN(C)C(=O)CCCN(C)C)[C@@H](C)CN([C@H](C)CO)C(=O)c2cc(NC(=O)Nc3ccc(F)cc3)ccc2O1`, 0.229% (inactive).
Turning to `COc1ccc(NC(=O)Nc2ccc3c(c2)CC(=O)N([C@@H](C)CO)C[C@@H](C)[C@H](CN(C)C(=O)NC2CCCCC2)O3)cc1`, the activation is -0.248% (inactive).
Under `OC[C@H]1[C@@H](c2ccc(C#Cc3ccccc3F)cc2)[C@H]2CN(CC3CCOCC3)CCCCN21` stands -0.0285% (inactive); under `CCOC(=O)c1sc2nc(CSc3ccccc3)[nH]c(=O)c2c1C`, 21.4% (active); under `C/C=C/c1ccccc1[C@H]1[C@@H](C#N)N(c2nc(CC)cs2)[C@@H]1CO`, -0.0085% (inactive).
Under `C[C@@H]1CCCCO[C@@H](CN(C)S(=O)(=O)c2cn(C)cn2)[C@@H](C)CN([C@@H](C)CO)C(=O)c2cc(NC(=O)NC3CCCCC3)ccc2O1` stands 0.153% (inactive); under `CN(C)CCCNC(=O)C[C@@H]1C=C[C@H](NC(=O)c2ccccc2F)[C@H](CO)O1`, -0.107% (inactive).
As for `CCS(=O)(=O)N1CC2(CN(C(=O)c3ccc(F)cc3)[C@@H](CO)c3c2c2ccc(OC)cc2n3C)C1`, the figure is 0.267% (inactive); as for `C[C@@H]1CCCCO[C@H](CN(C)S(C)(=O)=O)[C@@H](C)CN([C@@H](C)CO)C(=O)c2cc(NC(=O)CCC(F)(F)F)ccc2O1`, 0.0715% (inactive).
For `C[C@@H]1CC=CC[C@@H](c2ccccc2)NC(=O)[C@@H](Cc2ccccc2)N(C)C(=O)c2ccccc2O1` (mixture of isomers), the activation is 0.0795% (inactive).
Under `C[C@H](CO)N1C[C@H](C)[C@@H](CN(C)S(C)(=O)=O)Oc2ccc(NC(=O)Nc3ccc4c(c3)OCO4)cc2CC1=O` stands 0.005% (inactive); under `Cc1ccc(S(=O)(=O)N(C)C[C@@H]2Oc3c(NC(=O)Nc4c(C)noc4C)cccc3C(=O)N([C@@H](C)CO)C[C@@H]2C)cc1`, -0.145% (inactive); under `CO[C@@H]1CN(C)C(=O)c2cc(NC(=O)C3CCCC3)ccc2OC[C@@H](C)N(C(=O)Nc2ccc(C(F)(F)F)cc2)C[C@H]1C`, 0.0025% (inactive).
As to `C[C@@H]1CN([C@H](C)CO)C(=O)Cc2cc(NC(=O)Nc3ccc4c(c3)OCO4)ccc2O[C@@H]1CN(C)C(=O)Nc1ccccc1`, the activation was -0.384% (inactive).
As for `OC[C@@H]1[C@@H](c2ccccc2)C2(CN(Cc3cccc(F)c3)C2)N1CC1CCCC1`, the figure is -0.0685% (inactive); as for `CN(C)CC(=O)N[C@@H]1CC[C@H](CC(=O)O)O[C@H]1CO`, -0.0755% (inactive).
As for `CO[C@H]1CN(C)C(=O)c2cc(NS(C)(=O)=O)ccc2OC[C@@H](C)N(C)C[C@@H]1C`, the figure is -0.465% (inactive); as for `Cc1noc(C)c1NC(=O)Nc1ccc2c(c1)C(=O)N([C@H](C)CO)C[C@@H](C)[C@H](CN(C)C(=O)Nc1cccc3ccccc13)OCCCC[C@@H](C)O2`, 0.305% (inactive).
Under `C[C@H]1CN([C@@H](C)CO)C(=O)c2cc(-c3ccccc3)cnc2O[C@H]1CN(C)C(=O)C1CCOCC1` stands -0.251% (inactive).
As to `CC(=O)N(C)C[C@H]1Oc2ncc(C#Cc3ccc(F)cc3)cc2C(=O)N([C@H](C)CO)C[C@@H]1C`, the activation was -1.15% (inactive).
Regarding `CCOC(=O)c1sc2nc(C)nc(SCC(N)=O)c2c1C`, the activation was -0.02% (inactive).
For `Cc1ccc(S(=O)(=O)Nc2ccc3c(c2)C(=O)N([C@@H](C)CO)C[C@H](C)[C@@H](CN(C)CC2CC2)O3)cc1`, the activation is -0.069% (inactive).
As for `O=C(C[C@@H]1CC[C@@H](NS(=O)(=O)c2ccc(F)cc2)[C@H](CO)O1)NCc1ccc(Cl)c(Cl)c1`, the figure is 0.0265% (inactive); as for `O=S(=O)(NC1CC1)c1ccc2c3c(cccc13)CC2`, 0.001% (inactive); as for `O=C([C@@H]1[C@@H](CO)[C@@H]2Cn3c(ccc(C4=CCCC4)c3=O)[C@H]1N2C(=O)c1ccncc1)N1CCCCC1`, 0.116% (inactive).
As to `C[C@H](CO)N1C[C@H](C)[C@H](CN(C)C(=O)c2ccncc2)Oc2cc(C#CC3(O)CCCC3)ccc2S1(=O)=O`, the activation is 0.469% (inactive).
As to `CCCC#Cc1cnc2c(c1)C(=O)N([C@H](C)CO)C[C@H](C)[C@@H](CN(C)C(=O)c1cccnc1)O2`, the activation was -0.912% (inactive).
Take `N#CC1(Nc2ccc3c4c(cccc24)CC3)CCCCC1`: the activation is 40% (active).
`COc1cccc(S(=O)(=O)N[C@H]2C=C[C@H](CC(=O)NC3Cc4ccccc4C3)O[C@H]2CO)c1`: the activation is 0.645% (inactive).
For the compound `CCCNC(=O)N1C[C@@H](C)[C@@H](OC)CN(C)C(=O)c2ccc(NC(=O)C3CCC3)cc2OC[C@@H]1C`, the activation was -0.29% (inactive).
Under `O=C(C1CCCC1)N1CC(=O)N2[C@@H](CO)[C@@H](c3ccc(-c4cccnc4)cc3)[C@@H]2C1` stands 0.207% (inactive); under `CC[C@H]1CC=CC[C@@H](C)Oc2ccccc2C(=O)N(C)[C@H](Cc2ccccc2)C(=O)N1` (mixture of isomers), -0.034% (inactive); under `O=C(C[C@@H]1CC[C@H](NS(=O)(=O)c2ccc(F)cc2)[C@@H](CO)O1)NCc1ccccc1F`, -0.283% (inactive).
